ChEMBL document CHEMBL4340554, “Design, synthesis and biological evaluation of novel 4,5-dihydro-[1,2,4]triazolo[4,3-f]pteridine derivatives as potential BRD4 inhibitors” (Bioorg Med Chem, 2019)
Activity calls are given as the source filed them. The rule behind the calls is not given here.

Legend:
MV4-11 [1] = test: Antiproliferative activity against human MV4-11 cells incubated for 72 hrs by CCK-8 assay; type: functional, cell-based; details: MV4-11, 72 h
[2] = Inhibition of […] BRD4 bromodomain 1 incubated for 60 mins by TR-FRET assay
HL-60 = test: Antiproliferative activity against human HL60 cells incubated for 72 hrs by CCK-8 assay; type: functional, cell-based; details: HL-60, 72 h
MV4-11 [3] = test: Induction of apoptosis in human MV4-11 cells assessed as viable cells level at 1 uM incubated for 24 hrs by Annexin V-FITC and propidium iodide staining based flow cytometry (reference value: 97.7%); type: functional
MV4-11 [4] = test: Induction of apoptosis in human MV4-11 cells assessed as early apoptotic cells level at 1 uM incubated for 24 hrs by Annexin V-FITC and propidium iodide staining based flow cytometry (reference value: 0.8%); type: functional
MV4-11 [5] = test: Induction of apoptosis in human MV4-11 cells assessed as late apoptotic cells level at 1 uM incubated for 24 hrs by Annexin V-FITC and propidium iodide staining based flow cytometry (reference value: 1.5%); type: functional
MV4-11 [6] = test: Induction of apoptosis in human MV4-11 cells assessed as necrotic cells level at 1 uM incubated for 24 hrs by Annexin V-FITC and propidium iodide staining based flow cytometry (reference value: 0.0%); type: functional
MV4-11 [7] = test: Induction of apoptosis in human MV4-11 cells assessed as viable cells level at 5 uM incubated for 24 hrs by Annexin V-FITC and propidium iodide staining based flow cytometry (reference value: 97.7%); type: functional
MV4-11 [8] = test: Induction of apoptosis in human MV4-11 cells assessed as early apoptotic cells level at 5 uM incubated for 24 hrs by Annexin V-FITC and propidium iodide staining based flow cytometry (reference value: 0.8%); type: functional
MV4-11 [9] = test: Induction of apoptosis in human MV4-11 cells assessed as late apoptotic cells level at 5 uM incubated for 24 hrs by Annexin V-FITC and propidium iodide staining based flow cytometry (reference value: 1.5%); type: functional
MV4-11 [10] = test: Induction of apoptosis in human MV4-11 cells assessed as necrotic cells level at 5 uM incubated for 24 hrs by Annexin V-FITC and propidium iodide staining based flow cytometry (reference value: 0.0%); type: functional
MV4-11 [11] = test: Reduction in c-Myc protein expression in human MV4-11 cells at 1 to 10 uM incubated for 4 hrs Western blotting; type: functional, cell-based
Outline: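 MV4;11 leukemia cells (used within two months) were grown in IMDM with 10% FBS and 1% penicillin-streptomycin at 37℃ and 5% CO2. Log-phase cells were cultured 24 h, then treated for 4 h. They were lysed at 4℃ and protein was quantified by BCA. Lysates were run on SDS-PAGE (10% separating, 4% stacking gel) and transferred to PVDF. Membranes were blocked 2 h in 5% milk/TBST, probed overnight at 4℃ with anti-c-myc and anti-β-actin, and given secondary antibody for 2 h.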

MV4-11 [12] = test: Induction of cell cycle arrest in human MV4-11 cells assessed as accumulation at G1 phase incubated for 24 hrs by propidium iodide staining based flow cytometry; type: functional
Outline: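 MV4;11 cells, used within two months of culture, grown in IMDM with 10% FBS and 1% penicillin-streptomycin at 37℃ under CO2. Cells were treated with compound for 24 h and then processed with a cell cycle detection kit following the kit protocol. Phase distribution was analysed by flow cytometry.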

Compound	IC50 (MV4-11 [1])	IC50 [2]	IC50 (HL-60)	other results
Cc1nnc2n1-c1cnc(Nc3ccc(N)cc3)nc1N(C1CCCC1)C2	1.53 µM	0.079 µM	7.16 µM	Activity (MV4-11 [3]): 89.7%; Activity (MV4-11 [4]): 0.5%; Activity (MV4-11 [5]): 3.9%; Activity (MV4-11 [6]): 5.9%; Activity (MV4-11 [7]): 72.5%; Activity (MV4-11 [8]): 3.8%; Activity (MV4-11 [9]): 20.4%; Activity (MV4-11 [10]): 3.4%; Activity (MV4-11 [11]): Active; Activity (MV4-11 [12]): Dose-dependent effect
Cc1nnc2n1-c1cnc(Nc3ccc(C(C)(C)C)cc3)nc1N(C1CCCC1)C2	> 30 µM	> 30 µM	> 30 µM	
COc1ccc(Nc2ncc3c(n2)N(C2CCCC2)Cc2nnc(C)n2-3)cc1OC	6.79 µM	0.22 µM	26.7 µM	
Cc1nnc2n1-c1cnc(Nc3ccc(S(C)(=O)=O)cc3)nc1N(C1CCCC1)C2	1.92 µM	0.089 µM	7.85 µM	
COc1ccc(Nc2ncc3c(n2)N(C2CCCC2)Cc2nnc(C)n2-3)cc1	4.84 µM	0.16 µM	18.7 µM	
Cc1nnc2n1-c1cnc(Nc3ccc(Cl)cc3)nc1N(C1CCCC1)C2	> 30 µM	1.54 µM	> 30 µM	
Cc1nnc2n1-c1cnc(Nc3ccc(F)cc3)nc1N(C1CCCC1)C2	> 30 µM	1.28 µM	> 30 µM	
Cc1nnc2n1-c1cnc(Nc3cccc(Cl)c3)nc1N(C1CCCC1)C2	> 30 µM	1.43 µM	> 30 µM	
Cc1cccc(Nc2ncc3c(n2)N(C2CCCC2)Cc2nnc(C)n2-3)c1	> 30 µM	1.56 µM	> 30 µM	
COc1cccc(Nc2ncc3c(n2)N(C2CCCC2)Cc2nnc(C)n2-3)c1	6.74 µM	0.18 µM	25.5 µM	
Cc1ccc(Nc2ncc3c(n2)N(C2CCCC2)Cc2nnc(C)n2-3)cc1	7.34 µM	0.38 µM	29 µM	
CCCCc1ccc(Nc2ncc3c(n2)N(C2CCCC2)Cc2nnc(C)n2-3)cc1	> 30 µM	1.43 µM	> 30 µM	
Cc1nnc2n1-c1cnc(Nc3ccccc3)nc1N(C1CCCC1)C2	5.53 µM	0.22 µM	21.4 µM	
Cc1sc2c(c1C)C(c1ccc(Cl)cc1)=N[C@@H](CC(=O)OC(C)(C)C)c1nnc(C)n1-2	0.57 µM	0.066 µM	2.91 µM	Activity (MV4-11 [3]): 84.5%; Activity (MV4-11 [4]): 0.2%; Activity (MV4-11 [5]): 9.1%; Activity (MV4-11 [6]): 6.1%; Activity (MV4-11 [7]): 61.6%; Activity (MV4-11 [8]): 2.5%; Activity (MV4-11 [9]): 31.9%; Activity (MV4-11 [10]): 4%; Activity (MV4-11 [12]): Dose-dependent effect
Cc1nnc2n1-c1cnc(Nc3ccccc3[N+](=O)[O-])nc1N(C1CCCC1)C2	10.7 µM	0.18 µM	> 30 µM	
Cc1ccccc1Nc1ncc2c(n1)N(C1CCCC1)Cc1nnc(C)n1-2	8.46 µM	0.41 µM	> 30 µM	
COc1ccccc1Nc1ncc2c(n1)N(C1CCCC1)Cc1nnc(C)n1-2	4.17 µM	0.16 µM	19.2 µM	
Cc1nnc2n1-c1cnc(Nc3ccc(C(C)C)cc3)nc1N(C1CCCC1)C2	16.2 µM	0.86 µM	> 30 µM	
Cc1nnc2n1-c1cnc(Nc3ccc([N+](=O)[O-])cc3)nc1N(C1CCCC1)C2	21.4 µM	0.54 µM	> 30 µM	
